Measured values published in paper PMC9016318 (Cancer Research and Treatment : Official Journal of Korean …, 2021).
No end group written: not given here.

Columns and labels:
ICIK cells = test: CCK-8 cytotoxicity, ICIK cells; assay type: cell-based, human; conditions: CCK-8, 64 μM, 24 hours
How it was run: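 ICIK cells were human blood PBMCs, Ficoll-separated, held overnight at 4°C on anti-CD3 (OKT3, 10 μg/mL) coated dishes, then grown 10 days in RPMI 1640/10% FBS with IFN-γ 2000 U/mL and IL-2 10 ng/mL. They were seeded at 4,000/well and cultured 24 h. Test peptide at 1–64 μM was added for 24 h, then CCK-8 for 2 h, and absorbance read at 450. Viability was blank/baseline-corrected against untreated wells.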

Cal27 cells = test: CCK-8 cytotoxicity, Cal27 cells; assay type: cell-based, human; conditions: CCK-8, 64 μM, 24 hours
How it was run: (§1)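 Cells were seeded in 96-well plates and cultured 24 h: Jurkat T at 4,000/well, Cal27 at 2,000/well. Test peptide was added at 1–64 μM for 24 h, then CCK-8 for 2 h, and absorbance was read at 450. Viability % = (sample − no-cell baseline with peptide)/(untreated control − no-cell blank) × 100. Data are mean±standard error of three separate experiments.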

Jurkat T cells = test: CCK-8 cytotoxicity, Jurkat T cells; assay type: cell-based, human; conditions: CCK-8, 64 μM, 24 hours
How it was run: as §1

[1] = molecular target: human recombinant PD-1 protein (human, UniProt Q15116); test: SPR
Sequence of human recombinant PD-1 protein (Q15116 25-170): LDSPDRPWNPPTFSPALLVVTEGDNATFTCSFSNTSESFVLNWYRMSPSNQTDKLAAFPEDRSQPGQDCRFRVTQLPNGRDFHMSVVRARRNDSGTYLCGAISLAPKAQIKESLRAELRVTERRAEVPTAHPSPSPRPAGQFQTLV

Row | Molecule | cytotoxicity to ICIK cells (ICIK cells) | cytotoxicity to stimulated Cal27 cells (Cal27 cells) | cytotoxicity to Jurkat T cells (Jurkat T cells) | Kd [1] [µM]
1 | SRLKEIANSPTQFWRMVARNTLGNGAKQSLNIEHARL [nABP284] | not directly cytotoxic | not directly cytotoxic | not directly cytotoxic | –
2 | SRLKEIANSPTQFWRMVARNTLGNGAKQSLNIEHARL [nABP284] | – | – | – | 11.8
